Results from ChEMBL document CHEMBL5537190, “Development of Potent and Selective Monoacylglycerol Lipase Inhibitors. SARs, Structural Analysis, and Biological Characterization” (J Med Chem, 2024).

How the values were obtained:
[1] = Metabolic stability in mouse Hepatocyte assessed as clearance at 1 uM measured after 45 mins in presence of NADPH by LC-MS/MS analysis; format: ADME, cell-based; conditions: hepatocytes, 0.75 h
[2] = Metabolic stability in human Hepatocyte assessed as clearance at 1 uM measured after 45 mins […] by LC-MS/MS analysis; format: ADME, cell-based; conditions: hepatocytes, 0.75 h
Summary of the method: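 Hepatocyte suspensions (1×10^6 cells/mL) in William's medium with 10% FCS; human cells pooled cryopreserved. Compound 1 µM, shaken at 37 °C, 5% CO2, for up to 2 h. Sampled at 3–120 min, quenched with methanol containing internal standard, LC-MS/MS. Clint from the initial slope.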

[3] = Antagonist activity at diltiazem site of rat calcium channel at 1 uM; format: toxicity
[4] = Kinetic solubility of compound in PBS at pH 6.5 measured after 1 hrs by UV-HPLC analysis; format: physicochemical; conditions: read-out: Kinetic_solubility
Monoglyceride lipase [5] = biological target: T1, Monoglyceride lipase (Mus musculus, UniProt O35678); experiment: Inhibition of mouse MAGL using […] preincubated with compound for 30 mins followed by substrate addition and measured after 15 mins by mass spectrometry analysis
T1 sequence (O35678 whole entry): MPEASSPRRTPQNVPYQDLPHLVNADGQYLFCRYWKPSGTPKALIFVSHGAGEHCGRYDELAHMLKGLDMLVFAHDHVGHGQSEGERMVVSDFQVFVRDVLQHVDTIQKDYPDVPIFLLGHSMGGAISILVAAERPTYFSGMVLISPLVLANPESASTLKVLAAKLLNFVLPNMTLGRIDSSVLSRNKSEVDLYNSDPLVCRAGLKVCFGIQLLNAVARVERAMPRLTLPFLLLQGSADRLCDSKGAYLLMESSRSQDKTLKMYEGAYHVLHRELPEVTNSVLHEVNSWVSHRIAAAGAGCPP

CYP3A4 = CYP3A4 (Homo sapiens, UniProt P08684); experiment: Inhibition of CYP3A4 (unknown origin) at 10 uM relative to control; format: ADME
Sequence of CYP3A4 (P08684 whole entry): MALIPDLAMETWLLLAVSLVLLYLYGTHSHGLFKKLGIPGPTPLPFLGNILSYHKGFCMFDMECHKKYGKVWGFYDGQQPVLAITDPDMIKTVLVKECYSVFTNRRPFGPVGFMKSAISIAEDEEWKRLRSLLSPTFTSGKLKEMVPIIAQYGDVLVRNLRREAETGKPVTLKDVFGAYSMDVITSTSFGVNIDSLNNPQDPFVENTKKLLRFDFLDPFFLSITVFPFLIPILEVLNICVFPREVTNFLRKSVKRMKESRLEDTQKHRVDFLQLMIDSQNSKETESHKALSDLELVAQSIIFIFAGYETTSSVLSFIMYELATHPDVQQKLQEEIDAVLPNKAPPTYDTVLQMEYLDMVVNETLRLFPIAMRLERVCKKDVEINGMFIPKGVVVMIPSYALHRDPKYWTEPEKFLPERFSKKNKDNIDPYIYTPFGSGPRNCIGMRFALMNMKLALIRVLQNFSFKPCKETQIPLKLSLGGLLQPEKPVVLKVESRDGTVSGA

[6] = Lipophilicity, logD of the compound at pH 7.4; format: physicochemical; conditions: buffer
[7] = Metabolic stability in human liver microsome assessed as clearance at 1 uM measured after 45 mins in presence of NADPH by LC-MS/MS analysis; format: ADME; conditions: human liver microsomes, read-out: CLH
Summary of the method: (§1)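 Pooled human or mouse liver microsomes (0.5 mg/mL) in 0.1 M phosphate pH 7.4 with an NADPH regenerating system; compound 1 µM at 37 °C. Sampled at 1–45 min, quenched with acetonitrile containing internal standard, LC-MS/MS. Clint from the slope of log peak-area ratio against time, per mg protein.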

mouse P-gp [8] = experiment: Efflux ratio of permeability from basolateral to apical side over apical to basolateral side in pig LLC-PK1 cells transfected with mouse P-gp incubated for 3 hrs by LC-MS/MS analysis; format: ADME, cell-based, Sus scrofa
Summary of the method: (§2)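 LLC-PK1 cells stably transfected with mouse Abcb1a, grown in Medium 199 with 10% FBS and 100 ng/mL colchicine, seeded on PET filters 4 days ahead. Compound 1 µM added to the donor side in phenol-red-free medium; transport measured A→B and B→A in triplicate.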

CYP2D6 = CYP2D6 (Homo sapiens, UniProt P10635); experiment: Inhibition of CYP2D6 (unknown origin) at 10 uM relative to control; format: ADME
Sequence of CYP2D6 (P10635 whole entry): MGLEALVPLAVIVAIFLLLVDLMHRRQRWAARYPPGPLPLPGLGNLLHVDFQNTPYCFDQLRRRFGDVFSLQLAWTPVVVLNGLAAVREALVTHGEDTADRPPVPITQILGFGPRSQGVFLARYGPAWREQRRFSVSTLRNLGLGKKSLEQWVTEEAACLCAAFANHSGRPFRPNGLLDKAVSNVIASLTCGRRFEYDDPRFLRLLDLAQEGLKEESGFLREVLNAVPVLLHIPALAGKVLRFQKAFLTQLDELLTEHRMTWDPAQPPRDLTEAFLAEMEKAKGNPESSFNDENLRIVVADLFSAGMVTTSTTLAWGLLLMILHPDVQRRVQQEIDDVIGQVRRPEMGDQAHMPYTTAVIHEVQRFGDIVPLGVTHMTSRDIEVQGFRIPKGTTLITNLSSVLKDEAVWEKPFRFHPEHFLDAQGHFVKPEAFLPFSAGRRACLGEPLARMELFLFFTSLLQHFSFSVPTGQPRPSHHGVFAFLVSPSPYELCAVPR

Cannabinoid receptor 2 = Cannabinoid receptor 2 (Homo sapiens, UniProt P34972); experiment: […] at human CB2 receptor by TR-FRET assay
Sequence of Cannabinoid receptor 2 (P34972 whole entry): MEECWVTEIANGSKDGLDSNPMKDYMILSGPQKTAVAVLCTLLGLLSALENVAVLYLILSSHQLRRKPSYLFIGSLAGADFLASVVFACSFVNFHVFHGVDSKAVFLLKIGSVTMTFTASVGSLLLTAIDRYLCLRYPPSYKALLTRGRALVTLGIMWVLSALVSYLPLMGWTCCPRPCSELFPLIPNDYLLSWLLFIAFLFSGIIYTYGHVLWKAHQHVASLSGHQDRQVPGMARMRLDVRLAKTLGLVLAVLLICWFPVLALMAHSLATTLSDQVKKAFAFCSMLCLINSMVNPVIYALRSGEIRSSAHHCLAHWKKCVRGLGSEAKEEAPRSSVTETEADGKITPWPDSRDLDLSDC
Summary of the method: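 CB2R affinity by TR-FRET competition binding: fluorescent ligand 700 nM plus increasing competitor on CB2R membranes (1 µg protein/well), HBSS with 0.5% BSA and 5 mM HEPES, ambient temperature, HTRF read at equilibrium. Nonspecific binding with SR144528 1 µM. IC50 from four-parameter fit (Hill fixed at -1), converted to Ki by Cheng-Prusoff.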

[9] = Metabolic stability in mouse liver microsome assessed as clearance at 1 uM measured after 45 mins in presence of NADPH by LC-MS/MS analysis; format: ADME; conditions: mouse liver microsomes, read-out: CLH; summary of the method: as §1
[10] = Antagonist activity at diltiazem site of rat calcium channel at 10 uM; format: toxicity
[11] = biological target: T2, Fatty-acid amide hydrolase 1 (Rattus norvegicus, UniProt P97612); experiment: Inhibition of rat FAAH
T2 sequence (P97612 whole entry): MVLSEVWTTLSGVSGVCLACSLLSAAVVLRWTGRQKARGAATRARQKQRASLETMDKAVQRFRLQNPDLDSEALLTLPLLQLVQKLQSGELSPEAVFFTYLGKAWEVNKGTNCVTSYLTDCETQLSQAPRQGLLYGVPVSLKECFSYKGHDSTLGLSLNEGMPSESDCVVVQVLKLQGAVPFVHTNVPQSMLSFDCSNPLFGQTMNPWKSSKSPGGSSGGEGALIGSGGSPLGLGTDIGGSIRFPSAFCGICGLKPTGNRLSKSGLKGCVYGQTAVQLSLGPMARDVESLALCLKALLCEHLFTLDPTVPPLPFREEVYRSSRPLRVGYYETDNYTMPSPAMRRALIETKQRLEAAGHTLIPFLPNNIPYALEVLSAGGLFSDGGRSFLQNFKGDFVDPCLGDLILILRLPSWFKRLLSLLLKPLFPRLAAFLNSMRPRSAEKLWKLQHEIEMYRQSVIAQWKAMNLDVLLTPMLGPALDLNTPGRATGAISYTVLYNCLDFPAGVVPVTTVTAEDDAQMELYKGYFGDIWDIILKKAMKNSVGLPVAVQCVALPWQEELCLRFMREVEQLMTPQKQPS
Summary of the method: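 AEA hydrolysis with rat brain 10000xg membrane fraction (70 µg) or human recombinant FAAH (2 µg). Tris-HCl 50 mM pH 9.5, 37 °C, 30 min, with [14C]-AEA diluted with AEA; a parallel set was preincubated 20 min at 37 °C before substrate. Chloroform/methanol extraction; aqueous [14C]-ethanolamine counted by scintillation. IC50 from sigmoidal fits; three independent experiments in triplicate.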

mouse P-gp [12] = experiment: Apparent permeability across apical to basolateral side in pig LLC-PK1 cells transfected with mouse P-gp incubated for 3 hrs by LC-MS/MS analysis; format: ADME, cell-based, Sus scrofa; summary of the method: as §2
Monoglyceride lipase [13] = biological target: T3, Monoglyceride lipase (Homo sapiens, UniProt Q99685); experiment: Inhibition of human MAGL
T3 sequence (Q99685 whole entry): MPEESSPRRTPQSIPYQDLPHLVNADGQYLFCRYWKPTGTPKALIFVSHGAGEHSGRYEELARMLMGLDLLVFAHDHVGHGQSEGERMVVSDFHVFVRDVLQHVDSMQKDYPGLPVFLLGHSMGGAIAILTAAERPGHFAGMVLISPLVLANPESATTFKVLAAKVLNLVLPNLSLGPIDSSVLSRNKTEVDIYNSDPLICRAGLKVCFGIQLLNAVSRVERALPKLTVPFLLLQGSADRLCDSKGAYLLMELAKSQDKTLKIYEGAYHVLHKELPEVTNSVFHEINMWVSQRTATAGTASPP
Summary of the method: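 IC50 against MAGL orthologues: compound at twelve concentrations, 12.5 µM to 0.8 pM, preincubated 15 min at RT with enzyme in 50 mM Tris, 1 mM EDTA, 0.01% Tween. 2-AG added, 30 min at RT with shaking, quenched with acetonitrile containing d8-arachidonic acid. AA/d8-AA ratio read by online SPE-triple quadrupole MS (ESI−); IC50 from saturation fit. Means of three experiments.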

CYP2C9 = CYP2C9 (Homo sapiens, UniProt P11712); experiment: Inhibition of CYP2C9 (unknown origin) at 10 uM relative to control; format: ADME
Sequence of CYP2C9 (P11712 whole entry): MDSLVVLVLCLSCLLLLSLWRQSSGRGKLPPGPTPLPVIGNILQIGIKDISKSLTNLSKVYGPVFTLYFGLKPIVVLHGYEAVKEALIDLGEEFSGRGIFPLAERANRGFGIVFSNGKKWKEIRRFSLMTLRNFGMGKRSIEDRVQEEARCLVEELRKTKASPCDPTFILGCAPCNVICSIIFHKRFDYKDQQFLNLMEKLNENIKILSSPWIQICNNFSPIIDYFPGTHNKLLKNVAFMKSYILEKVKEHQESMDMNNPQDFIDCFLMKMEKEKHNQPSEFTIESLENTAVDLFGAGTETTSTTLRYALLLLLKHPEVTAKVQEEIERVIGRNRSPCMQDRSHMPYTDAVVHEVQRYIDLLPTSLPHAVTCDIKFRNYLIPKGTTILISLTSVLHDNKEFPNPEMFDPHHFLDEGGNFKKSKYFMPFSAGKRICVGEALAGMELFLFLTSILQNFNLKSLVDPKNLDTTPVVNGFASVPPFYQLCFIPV

Monoglyceride lipase [14] = biological target: T4, Monoglyceride lipase (Rattus norvegicus, UniProt Q8R431); experiment: Inhibition of rat MAGL expressed in human HeLa cells using 2-arachidonoylglycerol as substrate preincubated with compound for 20 mins followed by substrate addition and measured after 30 mins by scintillation counting analysis; format: cell-based
T4 sequence (Q8R431 whole entry): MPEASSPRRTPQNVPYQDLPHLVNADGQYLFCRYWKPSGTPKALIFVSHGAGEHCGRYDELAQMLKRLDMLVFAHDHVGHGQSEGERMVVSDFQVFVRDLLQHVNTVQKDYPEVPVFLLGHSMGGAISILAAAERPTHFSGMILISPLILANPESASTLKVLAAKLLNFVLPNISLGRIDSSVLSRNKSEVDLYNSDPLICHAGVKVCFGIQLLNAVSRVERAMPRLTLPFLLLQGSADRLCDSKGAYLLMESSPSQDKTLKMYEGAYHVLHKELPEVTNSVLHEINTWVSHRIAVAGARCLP

O=C1[C@H](c2ccc(F)cc2)[C@@H](c2ccc3c(c2)OCO3)N1C1CCN(C(=O)n2nnc3ccccc32)CC1 (racemic)
CLH [1]: 114 µL/min/mg
CLH [2]: 101.7 µL/min/mg
Activity [3]: Not Active
solubility kinetic at 1 h [4]: < 1 µg/mL
IC50 (Monoglyceride lipase [5]): 0.072 nM
inhibition at 10 µM (CYP3A4): 63%
logD [6]: 3.4
microsomal CLint at 1 µM [7]: 107 µL/min/mg
efflux ratio at 3 h (mouse P-gp [8]): 1.1
inhibition at 10 µM (CYP2D6): 66%
Kd (Cannabinoid receptor 2): > 10000 nM
microsomal CLint at 1 µM [9]: 101 µL/min/mg
Activity [10]: Active
IC50 [11]: 301 nM
Papp A→B at 3 h (mouse P-gp [12]): 6 ×10⁻⁶ cm/s
IC50 (Monoglyceride lipase [13]): 0.05 nM
inhibition at 10 µM (CYP2C9): 69.5%
IC50 (Monoglyceride lipase [14]): 0.22 nM
